Results reported in ChEMBL document CHEMBL1136272, “Development of a presynaptic 5-HT1A antagonist” (Bioorg Med Chem Lett, 2003).

How the values were obtained:
[1] = molecular target: T1, Adrenergic receptor alpha-2 (Rattus norvegicus, UniProt P22086+P19328+P22909); assay: Inhibitory concentration required against Alpha-2 adrenergic receptor in rat cortex [3H]clonidine
T1 sequence (P22086 whole entry): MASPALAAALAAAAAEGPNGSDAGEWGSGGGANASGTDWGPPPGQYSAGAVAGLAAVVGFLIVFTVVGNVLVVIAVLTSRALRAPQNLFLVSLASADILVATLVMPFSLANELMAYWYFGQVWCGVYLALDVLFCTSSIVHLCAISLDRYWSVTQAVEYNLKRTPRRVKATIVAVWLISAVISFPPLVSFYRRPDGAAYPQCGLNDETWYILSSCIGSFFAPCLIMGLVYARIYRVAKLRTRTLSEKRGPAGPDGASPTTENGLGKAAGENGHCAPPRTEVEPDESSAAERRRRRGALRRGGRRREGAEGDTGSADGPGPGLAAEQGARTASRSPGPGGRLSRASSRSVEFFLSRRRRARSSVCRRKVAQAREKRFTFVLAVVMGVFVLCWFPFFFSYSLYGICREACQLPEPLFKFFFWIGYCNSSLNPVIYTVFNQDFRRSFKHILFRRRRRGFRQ
T1 sequence (P19328 whole entry): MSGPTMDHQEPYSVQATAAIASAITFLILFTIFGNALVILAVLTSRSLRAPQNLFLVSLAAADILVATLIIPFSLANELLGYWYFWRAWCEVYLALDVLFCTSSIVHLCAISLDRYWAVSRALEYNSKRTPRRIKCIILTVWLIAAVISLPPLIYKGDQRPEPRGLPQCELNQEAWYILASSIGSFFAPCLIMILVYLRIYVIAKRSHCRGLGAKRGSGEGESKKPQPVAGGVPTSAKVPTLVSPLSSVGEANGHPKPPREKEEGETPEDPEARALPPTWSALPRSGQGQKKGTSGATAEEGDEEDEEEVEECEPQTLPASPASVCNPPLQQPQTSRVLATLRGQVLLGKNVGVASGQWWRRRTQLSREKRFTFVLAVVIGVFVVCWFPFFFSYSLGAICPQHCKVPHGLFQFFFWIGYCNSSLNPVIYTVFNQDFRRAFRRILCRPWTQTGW
T1 sequence (P22909 whole entry): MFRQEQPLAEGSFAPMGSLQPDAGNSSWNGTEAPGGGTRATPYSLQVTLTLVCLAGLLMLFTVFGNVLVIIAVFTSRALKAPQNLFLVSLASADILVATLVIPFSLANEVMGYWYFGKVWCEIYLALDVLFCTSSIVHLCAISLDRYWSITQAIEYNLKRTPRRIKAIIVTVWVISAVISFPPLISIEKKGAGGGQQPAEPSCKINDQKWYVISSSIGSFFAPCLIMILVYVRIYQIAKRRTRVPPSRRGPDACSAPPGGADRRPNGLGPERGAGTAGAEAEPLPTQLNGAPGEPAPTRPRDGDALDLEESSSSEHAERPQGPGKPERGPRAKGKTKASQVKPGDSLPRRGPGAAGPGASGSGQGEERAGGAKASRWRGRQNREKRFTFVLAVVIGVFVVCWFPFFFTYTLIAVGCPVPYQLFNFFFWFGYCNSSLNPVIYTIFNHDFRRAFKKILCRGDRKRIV

[2] = molecular target: T2, Adrenergic receptor alpha-1 (Rattus norvegicus, UniProt P15823+P23944+P43140); assay: Inhibitory concentration required against alpha-1 adrenergic receptor in rat cortex using [3H]-WB- 4101
T2 sequence (P15823 whole entry): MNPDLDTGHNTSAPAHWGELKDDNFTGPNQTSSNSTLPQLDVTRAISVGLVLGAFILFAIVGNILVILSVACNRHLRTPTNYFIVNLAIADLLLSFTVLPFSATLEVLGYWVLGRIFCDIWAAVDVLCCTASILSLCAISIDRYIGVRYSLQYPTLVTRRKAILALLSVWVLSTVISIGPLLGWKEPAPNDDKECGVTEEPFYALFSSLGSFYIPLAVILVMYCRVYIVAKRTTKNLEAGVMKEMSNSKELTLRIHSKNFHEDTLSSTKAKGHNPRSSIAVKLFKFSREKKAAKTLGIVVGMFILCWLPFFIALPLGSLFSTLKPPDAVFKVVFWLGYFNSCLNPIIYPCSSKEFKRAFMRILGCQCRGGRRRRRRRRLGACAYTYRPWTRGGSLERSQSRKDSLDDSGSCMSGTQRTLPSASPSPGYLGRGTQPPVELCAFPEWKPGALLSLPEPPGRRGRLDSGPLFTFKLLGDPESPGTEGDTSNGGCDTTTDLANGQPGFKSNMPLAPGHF
T2 sequence (P23944 whole entry): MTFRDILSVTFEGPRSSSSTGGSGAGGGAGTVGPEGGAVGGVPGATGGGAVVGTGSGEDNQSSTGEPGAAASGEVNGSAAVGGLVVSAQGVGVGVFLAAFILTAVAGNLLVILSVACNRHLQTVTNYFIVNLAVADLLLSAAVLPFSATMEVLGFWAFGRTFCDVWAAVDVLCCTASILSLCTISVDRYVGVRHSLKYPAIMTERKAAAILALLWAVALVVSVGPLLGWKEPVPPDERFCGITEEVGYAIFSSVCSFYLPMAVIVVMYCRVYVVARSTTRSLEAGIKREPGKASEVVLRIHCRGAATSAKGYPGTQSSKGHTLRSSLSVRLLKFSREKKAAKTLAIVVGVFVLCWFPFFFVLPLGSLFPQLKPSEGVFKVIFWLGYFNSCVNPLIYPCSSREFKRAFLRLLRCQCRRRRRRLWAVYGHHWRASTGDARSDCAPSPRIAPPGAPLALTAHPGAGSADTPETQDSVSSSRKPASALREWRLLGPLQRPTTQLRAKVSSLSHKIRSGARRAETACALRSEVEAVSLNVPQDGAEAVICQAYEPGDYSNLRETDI
T2 sequence (P43140 whole entry): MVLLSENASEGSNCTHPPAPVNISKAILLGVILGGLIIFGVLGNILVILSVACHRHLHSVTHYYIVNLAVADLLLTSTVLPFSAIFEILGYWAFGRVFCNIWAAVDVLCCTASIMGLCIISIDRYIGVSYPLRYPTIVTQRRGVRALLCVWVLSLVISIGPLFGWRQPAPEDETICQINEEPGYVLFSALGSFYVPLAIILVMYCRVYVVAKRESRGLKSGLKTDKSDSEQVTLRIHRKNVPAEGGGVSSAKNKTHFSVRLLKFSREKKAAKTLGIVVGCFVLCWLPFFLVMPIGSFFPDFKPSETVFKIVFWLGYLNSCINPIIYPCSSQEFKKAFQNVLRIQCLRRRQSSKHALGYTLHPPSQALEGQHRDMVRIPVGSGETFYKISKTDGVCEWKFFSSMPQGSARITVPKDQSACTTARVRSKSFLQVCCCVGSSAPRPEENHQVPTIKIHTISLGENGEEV

Rattus norvegicus [3] = assay: Social interaction time determined in vivo in rat at 0.1 mg/kg of ip administration; type: functional; conditions: route intraperitoneal
Procedure, shortened: (§1)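 Rat social interaction paradigm with total motor activity counts recorded in the same session. All compounds were given ip, with a saline-treated control group. Combination arms gave a 0.1 mg/kg agent together with a second agent at 1 mg/kg, both ip. Social interaction time (s) and motor counts are reported as mean ± SEM, with significance tested against saline control.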

[4] = molecular target: 5-hydroxytryptamine receptor 1B (Rattus norvegicus, UniProt P28564); assay: Inhibitory concentration required against 5-hydroxytryptamine 1B receptor in rat striatum using [3H]5-HT; type: tissue-based
[5] = molecular target: T3, 5-hydroxytryptamine receptor 1A (Rattus norvegicus, UniProt P19327); assay: Inhibition of the 5-hydroxytryptamine 1A receptor in rat dorsal raphe
T3 sequence (P19327 whole entry): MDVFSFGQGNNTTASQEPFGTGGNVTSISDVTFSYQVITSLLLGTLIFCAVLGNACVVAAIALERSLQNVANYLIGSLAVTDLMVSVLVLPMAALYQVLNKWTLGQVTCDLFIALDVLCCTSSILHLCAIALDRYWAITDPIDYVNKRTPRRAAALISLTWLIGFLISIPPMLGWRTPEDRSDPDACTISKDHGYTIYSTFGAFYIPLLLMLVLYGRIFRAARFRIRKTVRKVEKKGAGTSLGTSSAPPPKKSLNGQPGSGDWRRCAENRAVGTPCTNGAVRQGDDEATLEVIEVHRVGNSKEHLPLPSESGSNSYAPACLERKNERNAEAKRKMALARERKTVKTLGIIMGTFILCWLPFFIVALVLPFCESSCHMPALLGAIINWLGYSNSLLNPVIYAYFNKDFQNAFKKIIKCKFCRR

[6] = molecular target: Sodium-dependent serotonin transporter (Rattus norvegicus, UniProt P31652); assay: Inhibitory concentration required against 5-HT uptake in rat cortex
D(2) dopamine receptor = D(2) dopamine receptor (Rattus norvegicus, UniProt P61169); assay: Inhibitory concentration required against Dopamine receptor D2 in rat striatum; type: tissue-based
[7] = molecular target: Serotonin 2 (5-HT2) receptor (Rattus norvegicus, UniProt P30994+P08909+P14842); assay: Inhibitory concentration required against 5-hydroxytryptamine 2 receptor in rat cortex using [3H]spiperone
Rattus norvegicus [8] = assay: In vivo motor activity determined in rat at 0.1 mg/kg of ip administration; type: functional; conditions: route intraperitoneal; procedure, shortened: as §1
Rattus norvegicus [9] = assay: In vivo motor activity determined in rat at 1.7 + 1 mg/kg of ip administration; type: functional; conditions: route intraperitoneal
Procedure, shortened: (§2)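 Rats dosed i.p. against a saline-treated control group. Social interaction time (s) and total motor activity (counts) were recorded in the same social-interaction session and reported as mean ± SEM, with significance tested against saline control.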

Rattus norvegicus [10] = assay: Social interaction time determined in vivo in rat at 1.7 + 1 mg/kg of ip administration; type: functional; conditions: route intraperitoneal; procedure, shortened: as §2
Rattus norvegicus [11] = assay: In vivo motor activity determined in rat at 1 mg/kg of ip administration; type: functional; conditions: route intraperitoneal; procedure, shortened: as §1
Rattus norvegicus [12] = assay: Social interaction time determined in vivo in rat at 1 mg/kg of ip administration; type: functional; conditions: route intraperitoneal; procedure, shortened: as §1
Rattus norvegicus [13] = assay: In vivo motor activity determined in rat at 1.7 mg/kg of ip administration; type: functional; conditions: route intraperitoneal; procedure, shortened: as §2
Rattus norvegicus [14] = assay: Social interaction time determined in vivo rat at 1.7 mg/kg of ip administration; type: functional; conditions: route intraperitoneal; procedure, shortened: as §2

Chain of Sodium-dependent serotonin transporter (P31652 whole entry): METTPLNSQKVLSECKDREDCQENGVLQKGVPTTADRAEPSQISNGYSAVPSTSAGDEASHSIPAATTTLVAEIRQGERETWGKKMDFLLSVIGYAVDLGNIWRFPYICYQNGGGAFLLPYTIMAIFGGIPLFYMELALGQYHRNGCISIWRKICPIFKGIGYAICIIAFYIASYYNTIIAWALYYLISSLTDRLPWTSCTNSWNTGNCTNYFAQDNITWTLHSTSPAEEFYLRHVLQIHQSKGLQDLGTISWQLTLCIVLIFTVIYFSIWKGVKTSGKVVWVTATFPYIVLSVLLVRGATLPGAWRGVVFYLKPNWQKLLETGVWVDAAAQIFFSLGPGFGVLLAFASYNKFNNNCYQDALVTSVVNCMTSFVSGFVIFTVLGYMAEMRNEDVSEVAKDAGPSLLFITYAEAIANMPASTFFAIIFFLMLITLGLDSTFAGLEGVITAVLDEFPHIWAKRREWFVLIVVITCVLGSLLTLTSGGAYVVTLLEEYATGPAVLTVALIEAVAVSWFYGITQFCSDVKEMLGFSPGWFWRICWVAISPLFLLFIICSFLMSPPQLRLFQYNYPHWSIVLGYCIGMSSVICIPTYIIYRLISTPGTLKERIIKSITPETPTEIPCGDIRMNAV
Chain of D(2) dopamine receptor (P61169 whole entry): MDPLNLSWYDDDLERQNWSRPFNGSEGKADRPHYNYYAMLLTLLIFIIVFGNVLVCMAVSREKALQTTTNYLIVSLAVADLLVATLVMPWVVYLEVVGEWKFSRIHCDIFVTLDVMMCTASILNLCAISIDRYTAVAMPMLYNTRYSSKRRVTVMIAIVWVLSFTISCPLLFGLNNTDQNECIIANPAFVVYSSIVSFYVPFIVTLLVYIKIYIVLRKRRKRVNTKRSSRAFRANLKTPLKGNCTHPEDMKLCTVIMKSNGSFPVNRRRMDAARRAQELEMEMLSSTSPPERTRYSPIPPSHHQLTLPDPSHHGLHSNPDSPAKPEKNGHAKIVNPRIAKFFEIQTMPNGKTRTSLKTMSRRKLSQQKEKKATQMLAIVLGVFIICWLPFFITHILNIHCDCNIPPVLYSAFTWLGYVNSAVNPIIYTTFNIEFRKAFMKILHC
Chain of 5-hydroxytryptamine receptor 1B (P28564 whole entry): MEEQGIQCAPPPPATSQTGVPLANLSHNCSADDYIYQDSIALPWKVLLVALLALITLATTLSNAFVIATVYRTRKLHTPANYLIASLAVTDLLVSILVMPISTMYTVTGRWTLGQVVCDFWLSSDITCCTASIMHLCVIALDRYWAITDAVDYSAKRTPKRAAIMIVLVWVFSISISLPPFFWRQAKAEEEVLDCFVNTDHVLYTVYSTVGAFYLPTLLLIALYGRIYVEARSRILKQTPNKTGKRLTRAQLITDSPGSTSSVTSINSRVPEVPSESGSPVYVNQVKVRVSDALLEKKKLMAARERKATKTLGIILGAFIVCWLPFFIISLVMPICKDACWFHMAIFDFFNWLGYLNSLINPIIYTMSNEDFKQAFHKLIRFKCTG

Row | Structure (SMILES) | IC50 [1] [nM] | IC50 [2] [nM] | Time (Rattus norvegicus [3]) [s] | IC50 [4] [nM] | IC50 [5] [nM] | IC50 [6] [nM] | IC50 (D(2) dopamine receptor) [nM] | IC50 [7] [nM] | Motor activity (Rattus norvegicus [8]) [Counts] | Motor activity (Rattus norvegicus [9]) [Counts] | Time (Rattus norvegicus [10]) [s] | Motor activity (Rattus norvegicus [11]) [Counts] | Time (Rattus norvegicus [12]) [s] | Motor activity (Rattus norvegicus [13]) [Counts] | Time (Rattus norvegicus [14]) [s]
1 | OC1(c2ccc3c(c2)OCO3)CCC(N2CCN(Cc3ccccc3)CC2)CC1 (configuration not stated) | 410 | 700 | 104 | > 1000 | 20 | > 1000 | 1700 | 11000 | 4700 | – | – | – | – | – | –
2 | CN1C(=O)CN=C(c2ccccc2)c2cc(Cl)ccc21.COc1cccc(CN2CCN(C3CCC(O)(c4ccc5c(c4)OCO5)CC3)CC2)c1 (configuration not stated) | – | – | – | – | – | – | – | – | – | 4900 | 113 | – | – | – | –
3 | COc1cccc(CN2CCN(C3CCC(O)(c4ccc5c(c4)OCO5)CC3)CC2)c1 (configuration not stated) | 1100 | 1500 | – | > 100000 | 2.2 | 3000 | 4800 | 28000 | – | – | – | 5140 | 65 | – | –
4 | CN1C(=O)CN=C(c2ccccc2)c2cc(Cl)ccc21 [DIAZEPAM] | – | – | – | – | – | – | – | – | – | – | – | – | – | 5100 | 120
